According to paper PMC4306503 (Bioconjugate Chemistry, 2014):
pKd: −log10 of the molar value. *1 amine or outer side, *2 acyl side, *3 side chain or, on linkers, in order; H or OH if unused. Where a SMILES comes first, the peptide text is derived from it. Side-chain parts run from the residue outwards. [ ]: non-standard residue; d: D form. The star is where a group is joined. X1 = COc1cc2c3cc1OCCOc1cc4c(cc1OC)Cc1cc5c(OC)cc1Cc1cc(c(OCc6cn(CCC(=O)*)nn6)cc1C4)OCCOc1cc(c(cc1OC)Cc1cc(c(OC)cc1C3)OCCO5)C2; Pteroyl = Nc1nc2ncc(CNc3ccc(C(=O)*)cc3)nc2c(=O)[nH]1; γGlu = O=C(O)[C@H](CCC(=O)[*:2])N[*:1]; AEEEA = NCCOCCOCCOCC(=O)O; StBu = CC(C)(C)S*

What was measured:
[1] = target: reduced folate carrier (RFC); conditions: low affinity folate carrier RFC; cited from earlier work
[2] = target: folate receptor (FR); conditions: high affinity FR, 1:1 stoichiometry; cited from earlier work
[3] = at 300 K; cited from earlier work
[4] = test system: KB (FR+) cells; assay: MTT cell viability assay, KB cells; type: cell-based, human; conditions: 100 μM (highest concentration), 24 h incubation
How it was run: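 KB cells kept in RPMI-1640 (25 mM HEPES, 2 mM L-glutamine, 15% fetal calf serum, penicillin/streptomycin) and seeded at 25 000 per well overnight. Unlabelled test conjugate added in triplicate at final 0–100 μM for 24 h in the dark. Cells then DPBS-washed thrice and given MTT (5 mg/mL solution) for 3 h. Formazan was dissolved in DMSO and read at 540 nm. Viability is expressed as percent of untreated-control absorbance.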

[5] = target: folate binding protein (FBP) (Bos taurus, UniProt P02702); assay: Hyperpolarized 129Xe NMR with folate binding protein; conditions: 30 μM FBP, 30 and 60 μM biosensor, acetate buffer pH 5.0 with and without 10% glycerol, incubated 30 min
[6] = Solubility in water after HPLC purification; type: physicochemical; conditions: after cleavage from solid support and reverse-phase HPLC purification

Chain of folate binding protein (FBP) (P02702 20-241): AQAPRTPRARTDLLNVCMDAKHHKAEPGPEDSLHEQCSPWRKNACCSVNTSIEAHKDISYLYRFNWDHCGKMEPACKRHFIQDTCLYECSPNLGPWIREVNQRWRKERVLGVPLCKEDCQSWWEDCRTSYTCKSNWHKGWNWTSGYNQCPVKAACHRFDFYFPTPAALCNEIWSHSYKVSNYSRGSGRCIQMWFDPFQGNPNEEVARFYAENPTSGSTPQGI

For `CN1c2c(nc(N)[nH]c2=O)NCC1CNc1ccc(C(=O)N[C@@H](CCC(=O)O)C(=O)O)cc1` (stereo partly drawn) [5-methyltetrahydrofolate, 5-methyl tetrahydrofolate], the dissociation constant [1] is listed as “micromolar” and the pKd [2] is listed as 9.00 to 10.00.
For `[Xe]` [129Xe], the water solubility [3] is listed as 4.2 mM atm^–1.
For `COc1cc2c3cc1OCCOc1cc4c(cc1OC)Cc1cc5c(OC)cc1Cc1cc(c(OCc6cn(CCC(=O)N[C@@H](CCCCNC(=O)CC[C@H](NC(=O)c7ccc(NCc8cnc9nc(N)[nH]c(=O)c9n8)cc7)C(=O)O)C(=O)N[C@@H](CCCCN)C(=O)N[C@@H](CCCNC(=N)N)C(=O)N[C@@H](CCCCN)C(=O)N[C@@H](CCCNC(=N)N)C(=O)N[C@@H](CCCCN)C(=O)NCCOCCOCCOCC(=O)N[C@@H](CCCNC(=N)N)C(=O)N[C@@H](CCCCN)C(=O)N[C@@H](CSSC(C)(C)C)C(=O)N[C@@H](CCCNC(=N)N)C(N)=O)nn6)cc1C4)OCCOc1cc(c(cc1OC)Cc1cc(c(OC)cc1C3)OCCO5)C2` [compound 24] (X1-K([γGlu-Pteroyl])KRKRK[AEEEA]RKC(StBu)R-NH2), the “viability (maximum toxicity)” value [4] was 23%, the “protein bound 129Xe NMR signal” value [5] was “no observable protein bound signal” and the solubility in water [6] was “readily soluble in water”.
